Data set [1] in a line: Stability of the compound in PBS containing 10% DMSO at 37 degC measured after 12 hrs by HPLC analysis. The class given is physicochemical. The following applies: read-out: Stability.
A short description of data set [2]: Selectivity index, ratio of cytotoxic concentration for human HepG2 cells by neutral red uptake assay to MIC for Mycobacterium tuberculosis H37Rv ATCC 27294. It is filed as toxicity. The following applies: read-out: Selectivity Index.
The nature of data set [3]: Stability of the compound in PBS containing 10% DMSO at 25 degC measured after 12 hrs by HPLC analysis. To be noted: buffer. It is filed as physicochemical.
Data set [4] is filed under the species Danio rerio. The experiment in a line: Cardiotoxicity in Zebrafish AB embryos assessed as heart beat rate at 3 uM measured at 5 days post fertilization by stereomicroscopic method (reference value: 148.1 to 158.2 bpm). The class given is organism-based. The following applies: in vivo, 120 h.
A short description of data set [5]: Selectivity index, ratio of cytotoxic concentration for human HepG2 cells by MTT assay to MIC for Mycobacterium tuberculosis H37Rv ATCC 27294. The following applies: read-out: Selectivity Index. It is filed as toxicity. (In general: Tetrazolium dyes change colour on reduction, which living cells bring about.)
The nature of data set [6]: Stability of the compound in PBS containing 10% DMSO at 37 degC measured after 48 hrs by HPLC analysis. It is filed as physicochemical. The following applies: read-out: Stability.
For data set [7], the species on record is Danio rerio. The experiment in a line: Toxicity in Zebrafish AB embryos assessed as morphological alteration by measuring effect on ocular distance at 3 to 20 uM measured at 2 to 5 days post fertilization by stereomicroscopic method. To be noted: in vivo. It is filed as organism-based. The essentials: (§1)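 AB embryos are treated from 2 hpf to 5 dpf at 3.0, 15.0 and 20.0 µM in fish water with 1% DMSO, at 28 °C. Controls are fish water and 1% DMSO. Larvae are photographed under a stereomicroscope (3×) at 2 and 5 dpf, n = 30. Body length (µm), ocular distance (µm) and eye surface area (µm²) are measured from the images.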

For data set [8], the species on record is Danio rerio. The experiment in a line: Induction of neurological impairment in Zebrafish AB embryos assessed as alteration in locomotor activity by measuring swimming activity at 3 to 20 uM measured at 5 days post fertilization. The class given is organism-based. To be noted: in vivo, 120 h. The essentials: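 Larvae were exposed from 2 hpf in fish water with 1% DMSO. At 5 dpf each larva was placed singly in a well of water or treatment solution. After 1 min acclimation, it was video-tracked for 5 min at 15 positions/s, and distance travelled was scored.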

Data set [9] is described as follows: Stability of the compound in PBS containing 10% DMSO at 25 degC measured after 24 hrs by HPLC analysis. The class given is physicochemical. The following applies: buffer.
Data set [10] is described as follows: Stability of the compound in PBS containing 10% DMSO at 37 degC measured after 6 hrs by HPLC analysis. To be noted: read-out: Stability. The class given is physicochemical.
The species named for data set [11] is Danio rerio. The data set can be described thus: Toxicity in Zebrafish AB embryos assessed as morphological alteration by measuring effect on body length of larvae at 20 uM measured at 2 to 5 days post fertilization by stereomicroscopic method. It is filed as organism-based. The following applies: in vivo. In short, it runs like this: as §1

For the compound `O=C(CSc1nc2ccccc2c(=O)[nH]1)NC1CCCCC1`, the remaining at 12 h in [1] is 120%. For the same compound, the selectivity ratio in data set [2] and in data set [5] was not above 32 throughout. Besides, the figures for the Stability in data set [3] and in data set [9] were 101% and 109%, respectively. The figures for the Activity in the data set filed under Danio rerio [4], in the data set filed under Danio rerio [7] and in the data set filed under Danio rerio [8] were 162.8 bpm, “Non-Toxic” and “Non-Toxic”, respectively. Besides, the remaining at 48 h in data set [6] was 111%. For the same compound, the remaining at 6 h in data set [10] is 111%.
As for `CC1CCC(NC(=O)CSc2nc3ccccc3c(=O)[nH]2)CC1` (stereo unspecified), in [1], the remaining at 12 h is 70%. Also, the selectivity ratio in data set [2] and in data set [5] was not above 32 throughout. Also, the figures for the Stability in data set [3] and in data set [9] were 100% and 111%, respectively. The Activity is listed as 147.7 bpm in the data set filed under Danio rerio [4], “Non-Toxic” in the data set filed under Danio rerio [7] and “Non-Toxic” in the data set listed under Danio rerio [8]. Also, the remaining at 48 h in data set [6] was 48%. Also, the remaining at 6 h in [10] was determined as 59%.
With `CC1CCCCC1NC(=O)CSc1nc2ccccc2c(=O)[nH]1` (stereo unspecified), in [1], the remaining at 12 h was 70%. Also, the selectivity ratio in [2] and in data set [5] was not above 32 each time. The Stability was determined as 137% in [3] and 138% in data set [9]. For the same compound, the values for the Activity in the data set filed under Danio rerio [4], in the data set listed under Danio rerio [7] and in the data set filed under Danio rerio [8] were 162.6 bpm, “Non-Toxic” and “Non-Toxic”, respectively. In data set [6], the remaining at 48 h worked out at 80%. Besides, the remaining at 6 h in [10] came to 75%.
As for `C[C@H]1CC[C@H](NC(=O)CSc2nc3ccccc3c(=O)[nH]2)CC1`, the remaining at 12 h in data set [1] was found to be 70%. Further, the selectivity ratio in data set [2] and in data set [5] was not above 32 in each case. Further, the Stability in data set [3] is recorded as 47%; in data set [9], 26%. In addition, the Activity entry in the data set filed under Danio rerio [11] is recorded as “Toxic”; in the data set listed under Danio rerio [4] it was 149.2 bpm; in the data set filed under Danio rerio [7], “Non-Toxic”; in the data set listed under Danio rerio [8], “Non-Toxic”. Further, the remaining at 48 h in [6] stood at 50%. Besides, in data set [10], the remaining at 6 h stood at 87%.
As to `O=C(CSc1nc2ccccc2c(=O)[nH]1)NC1CCCCCC1`, the remaining at 12 h in [1] turned out to be 81%. Also, the selectivity ratio in [2] and in data set [5] was not above 32 each time. The Stability in [3] was 92%; in data set [9], 122%. The Activity in the data set filed under Danio rerio [4] is on record as 160.1 bpm; in the data set listed under Danio rerio [7] it was “Non-Toxic”; in the data set listed under Danio rerio [8] it was “Non-Toxic”. Moreover, the remaining at 48 h in data set [6] was 71%. Besides, the remaining at 6 h in [10] turned out to be 67%.
As for `CC1CCCC(NC(=O)CSc2nc3ccccc3c(=O)[nH]2)C1` (stereo unspecified), in data set [1], the remaining at 12 h was determined as 100%. Moreover, the selectivity ratio in data set [2] and in data set [5] was not above 32 in each case. Further, the Stability in data set [3] worked out at 102%; in [9] it was 100%. Further, the Activity is on record as 157.2 bpm in the data set filed under Danio rerio [4], “Non-Toxic” in the data set filed under Danio rerio [7] and “Non-Toxic” in the data set filed under Danio rerio [8]. The remaining at 48 h in data set [6] turned out to be 98%. For the same compound, the remaining at 6 h in [10] amounted to 101%.
With `O=C(CSc1nc2ccccc2c(=O)[nH]1)NCC1CCCCC1`, the remaining at 12 h in data set [1] stood at 111%. The selectivity ratio in data set [2] and in data set [5] was not above 32 throughout. Moreover, the Stability in data set [3] amounted to 112%; in [9] it was 114%. Moreover, the Activity in the data set listed under Danio rerio [4] is 157.8 bpm; in the data set listed under Danio rerio [7], “Non-Toxic”; in the data set filed under Danio rerio [8], “Non-Toxic”. The remaining at 48 h in data set [6] is 105%. The remaining at 6 h in [10] is 109%.

These data come from ChEMBL document CHEMBL4152290, “1H-Benzo[d]imidazoles and 3,4-dihydroquinazolin-4-ones: Design, synthesis and antitubercular activity” (Eur J Med Chem, 2018).
